Measurements from ChEMBL document CHEMBL4689842, “EUbOPEN Chemogenomics Library wave 1” (2021).

Tested on: U2OS
Test: Multiplex assay against U2OS
Format: toxicity, cell-based
Conditions: human
In short: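 Compound was added to live cells that had been stained at seeding with Hoechst33342, BioTracker Green Microtubule Cytoskeleton Dye, MitoTracker Red and Annexin V Alexa Fluor 680, and imaging followed on a CQ1 microscope at 37°C and 5% CO2. CellPathfinder machine-learning gating divided cells into Hoechst high-intensity objects or normal cells, normal cells into healthy, pyknosed or fragmented nuclei, and pyknosed cells into mitotic or apoptotic. Tubulin, mitochondrial-mass and membrane-permeability phenotypes are per cents of healthy-nucleus cells.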

[1] = 12 h, 1 µM, compound concentration 1 uM, replicate 1
[2] = 12 h, 1 µM, compound concentration 1 uM, replicate 2
[3] = 12 h, 10 µM, compound concentration 10 uM, replicate 1
[4] = 12 h, 10 µM, compound concentration 10 uM, replicate 2
[5] = 24 h, 1 µM, compound concentration 1 uM, replicate 1
[6] = 24 h, 1 µM, compound concentration 1 uM, replicate 2
[7] = 24 h, 10 µM, compound concentration 10 uM, replicate 1
[8] = 24 h, 10 µM, compound concentration 10 uM, replicate 2
[9] = 48 h, 1 µM, compound concentration 1 uM, replicate 1
[10] = 48 h, 1 µM, compound concentration 1 uM, replicate 2
[11] = 48 h, 10 µM, compound concentration 10 uM, replicate 1
[12] = 48 h, 10 µM, compound concentration 10 uM, replicate 2

SMILES: CN1CCN(CCOc2cc(OC3CCOCC3)c3c(Nc4c(Cl)ccc5c4OCO5)ncnc3c2)CC1 [SARACATINIB]
- Population Apoptotic (%) [1]: 48%
- Population Fragmented Nuclei (%) [1]: 15%
- Population Healthy Nuclei (%) [1]: 69%
- Population Hoechst High Intensity Objects (%) [1]: 5%
- Population Membrane Permeable-Phenotype (%) [1]: 5%
- Population Mitochondria Different-Phenotype (%) [1]: 20%
- Population Mitotic Cells (%) [1]: 51%
- Population Normal (%) [1]: 94%
- Population Pyknosed Nuclei (%) [1]: 15%
- Population Tubulin-Different-Phenotype (%) [1]: 15%
- Total Cell Count [1]: 138
- Population Apoptotic (%) [2]: 70%
- Population Fragmented Nuclei (%) [2]: 9%
- Population Healthy Nuclei (%) [2]: 72%
- Population Hoechst High Intensity Objects (%) [2]: 10%
- Population Membrane Permeable-Phenotype (%) [2]: 0%
- Population Mitochondria Different-Phenotype (%) [2]: 23%
- Population Mitotic Cells (%) [2]: 30%
- Population Normal (%) [2]: 90%
- Population Pyknosed Nuclei (%) [2]: 18%
- Population Tubulin-Different-Phenotype (%) [2]: 10%
- Population Apoptotic (%) [3]: 63%
- Population Fragmented Nuclei (%) [3]: 15%
- Population Healthy Nuclei (%) [3]: 57%
- Population Hoechst High Intensity Objects (%) [3]: 8%
- Population Membrane Permeable-Phenotype (%) [3]: 29%
- Population Mitochondria Different-Phenotype (%) [3]: 89%
- Population Mitotic Cells (%) [3]: 36%
- Population Normal (%) [3]: 91%
- Population Pyknosed Nuclei (%) [3]: 26%
- Population Tubulin-Different-Phenotype (%) [3]: 100%
- Total Cell Count [3]: 184
- Population Apoptotic (%) [4]: 75%
- Population Fragmented Nuclei (%) [4]: 9%
- Population Healthy Nuclei (%) [4]: 71%
- Population Hoechst High Intensity Objects (%) [4]: 7%
- Population Membrane Permeable-Phenotype (%) [4]: 21%
- Population Mitochondria Different-Phenotype (%) [4]: 100%
- Population Mitotic Cells (%) [4]: 25%
- Population Normal (%) [4]: 92%
- Population Pyknosed Nuclei (%) [4]: 18%
- Total Cell Count [4]: 60
- Population Apoptotic (%) [5]: 44%
- Population Healthy Nuclei (%) [5]: 71%
- Population Hoechst High Intensity Objects (%) [5]: 4%
- Population Membrane Permeable-Phenotype (%) [5]: 4%
- Population Mitochondria Different-Phenotype (%) [5]: 17%
- Population Mitotic Cells (%) [5]: 55%
- Population Normal (%) [5]: 95%
- Population Pyknosed Nuclei (%) [5]: 13%
- Population Tubulin-Different-Phenotype (%) [5]: 11%
- Total Cell Count [5]: 139
- Population Apoptotic (%) [6]: 50%
- Population Fragmented Nuclei (%) [6]: 14%
- Population Healthy Nuclei (%) [6]: 67%
- Population Hoechst High Intensity Objects (%) [6]: 8%
- Population Membrane Permeable-Phenotype (%) [6]: 6%
- Population Mitochondria Different-Phenotype (%) [6]: 13%
- Population Mitotic Cells (%) [6]: 50%
- Population Normal (%) [6]: 91%
- Population Pyknosed Nuclei (%) [6]: 18%
- Population Tubulin-Different-Phenotype (%) [6]: 4%
- Population Apoptotic (%) [7]: 76%
- Population Fragmented Nuclei (%) [7]: 18%
- Population Healthy Nuclei (%) [7]: 60%
- Population Hoechst High Intensity Objects (%) [7]: 5%
- Population Membrane Permeable-Phenotype (%) [7]: 35%
- Population Mitochondria Different-Phenotype (%) [7]: 97%
- Population Mitotic Cells (%) [7]: 23%
- Population Normal (%) [7]: 94%
- Population Pyknosed Nuclei (%) [7]: 20%
- Population Tubulin-Different-Phenotype (%) [7]: 100%
- Total Cell Count [7]: 224
- Population Apoptotic (%) [8]: 85%
- Population Fragmented Nuclei (%) [8]: 11%
- Population Healthy Nuclei (%) [8]: 54%
- Population Hoechst High Intensity Objects (%) [8]: 8%
- Population Membrane Permeable-Phenotype (%) [8]: 21%
- Population Mitochondria Different-Phenotype (%) [8]: 96%
- Population Mitotic Cells (%) [8]: 14%
- Population Normal (%) [8]: 91%
- Population Pyknosed Nuclei (%) [8]: 34%
- Population Tubulin-Different-Phenotype (%) [8]: 93%
- Total Cell Count [8]: 70
- Population Apoptotic (%) [9]: 56%
- Population Fragmented Nuclei (%) [9]: 13%
- Population Healthy Nuclei (%) [9]: 67%
- Population Hoechst High Intensity Objects (%) [9]: 5%
- Population Membrane Permeable-Phenotype (%) [9]: 5%
- Population Mitochondria Different-Phenotype (%) [9]: 12%
- Population Mitotic Cells (%) [9]: 44%
- Population Normal (%) [9]: 94%
- Population Pyknosed Nuclei (%) [9]: 18%
- Population Tubulin-Different-Phenotype (%) [9]: 7%
- Population Apoptotic (%) [10]: 38%
- Population Fragmented Nuclei (%) [10]: 10%
- Population Healthy Nuclei (%) [10]: 73%
- Population Hoechst High Intensity Objects (%) [10]: 6%
- Population Membrane Permeable-Phenotype (%) [10]: 13%
- Population Mitochondria Different-Phenotype (%) [10]: 16%
- Population Mitotic Cells (%) [10]: 61%
- Population Normal (%) [10]: 93%
- Population Pyknosed Nuclei (%) [10]: 15%
- Population Tubulin-Different-Phenotype (%) [10]: 14%
- Population Apoptotic (%) [11]: 70%
- Population Fragmented Nuclei (%) [11]: 24%
- Population Healthy Nuclei (%) [11]: 36%
- Population Hoechst High Intensity Objects (%) [11]: 7%
- Population Membrane Permeable-Phenotype (%) [11]: 36%
- Population Mitochondria Different-Phenotype (%) [11]: 88%
- Population Mitotic Cells (%) [11]: 29%
- Population Normal (%) [11]: 92%
- Population Pyknosed Nuclei (%) [11]: 38%
- Population Tubulin-Different-Phenotype (%) [11]: 96%
- Total Cell Count [11]: 278
- Population Apoptotic (%) [12]: 73%
- Population Fragmented Nuclei (%) [12]: 9%
- Population Healthy Nuclei (%) [12]: 53%
- Population Hoechst High Intensity Objects (%) [12]: 15%
- Population Membrane Permeable-Phenotype (%) [12]: 48%
- Population Mitochondria Different-Phenotype (%) [12]: 100%
- Population Mitotic Cells (%) [12]: 26%
- Population Normal (%) [12]: 84%
- Population Pyknosed Nuclei (%) [12]: 37%
- Population Tubulin-Different-Phenotype (%) [12]: 90%
- Total Cell Count [12]: 89
